According to ChEMBL document CHEMBL3864143, “Design, synthesis and biological evaluation of novel non-covalent piperidine-containing peptidyl proteasome inhibitors” (Bioorg Med Chem, 2016):
The source made the active and inactive calls. The rule behind the calls is not given here.

Tests used:
[1] = Antiproliferative activity against human RPMI8226 cells measured after 72 hrs by MTS assay; assay type: functional, cell-based; conditions: RPMI-8226, 72 h
Procedure, shortened: (§1)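 MM-1S seeded at 2×10^4/well and RPMI 8226 at 0.5×10^4/well, exposed to compounds for 72 h. MTS then added at 0.5 mg/mL final for 2–4 h, absorbance read at 490 nm with 690 nm background subtraction. Growth inhibition = (A_control − A_sample)/A_control; IC50 from nonlinear sigmoidal variable-slope dose-response fit.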

[2] = target: T1, Proteasome Macropain subunit MB1 (Homo sapiens, UniProt P28074); test: Inhibition of chymotrypsin-like activity of human 20S proteasome preincubated for 15 mins followed by addition of Suc-Leu-Leu-Val-Tyr-AMC as substrate by fluorescence analysis
T1 sequence (P28074 whole entry): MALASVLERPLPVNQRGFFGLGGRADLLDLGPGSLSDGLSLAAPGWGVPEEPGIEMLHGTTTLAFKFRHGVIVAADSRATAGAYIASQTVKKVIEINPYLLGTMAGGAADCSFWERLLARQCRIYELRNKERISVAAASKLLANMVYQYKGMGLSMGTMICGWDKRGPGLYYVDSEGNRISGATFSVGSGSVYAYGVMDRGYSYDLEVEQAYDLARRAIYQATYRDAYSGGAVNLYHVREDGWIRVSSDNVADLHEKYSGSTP
Procedure, shortened: (§2)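 Purified human proteasome (25 µg/mL working stock) in 100 mM Tris-HCl pH 8.0 preincubated 15 min with compound. Suc-LLVY-AMC added (50 µM as listed), AMC release followed by fluorescence increase at ex 355/em 460 nm. IC50 by sigmoidal variable-slope fit, mean of three independent determinations.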

[3] = Antiproliferative activity against human MM1S cells measured after 72 hrs by MTS assay; assay type: functional, cell-based; conditions: MM1.S; procedure, shortened: as §1
[4] = target: T2, Proteasome subunit beta type-5 (Mus musculus) (UniProt O55234); test: Inhibition of chymotrypsin-like activity of 20S proteasome in mouse blood at 0.5 to 12.5 uM preincubated for 40 mins followed by addition of Suc-Leu-Leu-Val-Tyr-AMC as substrate relative to control; assay type: tissue-based
T2 sequence (whole entry): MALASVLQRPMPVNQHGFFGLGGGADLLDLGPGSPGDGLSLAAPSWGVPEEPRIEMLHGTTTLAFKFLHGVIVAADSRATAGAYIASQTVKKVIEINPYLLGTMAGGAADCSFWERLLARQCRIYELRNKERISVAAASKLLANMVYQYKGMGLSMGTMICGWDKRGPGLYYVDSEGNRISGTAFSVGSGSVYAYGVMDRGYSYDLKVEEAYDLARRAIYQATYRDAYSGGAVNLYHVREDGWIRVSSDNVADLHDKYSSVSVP
Procedure, shortened: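 Whole blood from normal mice incubated 40 min with compound (compound:serum 1:50 by volume), centrifuged, cells lysed in 5 mM EDTA pH 8.0 at 4°C for 60 min. Lysate protein (Bradford, 100 µg) assayed in 20 mM HEPES pH 8.0, 0.5 mM EDTA, 0.05% SDS, 1% DMSO with 50 µM Suc-LLVY-AMC; fluorescence at ex 355/em 460 nm.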

[5] = target: T1, Proteasome Macropain subunit MB1; test: Inhibition of chymotrypsin-like activity of 20S proteasome (unknown origin) using succinyl-leu-leu-val-tyr-7-amino-4-methyl coumarin as substrate after 15 mins by fluorescent spectroscopic method; procedure, shortened: as §2
[6] = Half life in mouse plasma at 2 uM by LC-MS/MS analysis; assay type: ADME, cell-free
Procedure, shortened: (§3)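 Sodium-heparin mouse plasma or blood, pre-warmed to 37°C, spiked to 2 µM final from a 0.02 mM dosing solution in 0.05 M sodium phosphate with 0.5% BSA; duplicates held at 37°C. Time points quenched with acetonitrile, supernatant diluted 1:1 in water for LC-MS/MS. Percent remaining from analyte/internal-standard peak-area ratio versus time 0; T1/2 from single-phase exponential decay fit.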

[7] = Half life in mouse blood at 2 uM by LC-MS/MS analysis; assay type: ADME, tissue-based; procedure, shortened: as §3

Structure (SMILES) | IC50 [1] [µM] | IC50 [2] [µM] | IC50 [3] [µM] | inhibition [4] | IC50 [5] [µM] | half-life at 2 µM [6] [h] | half-life at 2 µM [7] [h]
O=C(Nc1cnccn1)C1CCN(C(=O)N[C@@H](CCc2ccccc2)C(=O)N[C@@H](CCc2ccccc2)C(=O)NCc2ccccc2Cl)CC1 | 0.196 | 0.0147 | 0.135 | – | – | – | –
O=C(Nc1ccccn1)C1CCN(C(=O)N[C@@H](CCc2ccccc2)C(=O)N[C@@H](CCc2ccccc2)C(=O)NCc2ccccc2Cl)CC1 | 0.0247 | 0.0024 | 0.0222 | > 60% | – | – | –
COc1ccc2c(c1)C(CC(=O)N[C@@H](CC(C)C)C(=O)N[C@H](CC(C)C)C(=O)NCc1c(F)cccc1F)CC2=O (stereo not given in full) | – | – | – | – | 0.14 | – | –
O=C(Nc1ccc(F)cc1)C1CCN(C(=O)N[C@@H](CCc2ccccc2)C(=O)N[C@@H](CCc2ccccc2)C(=O)NCc2ccccc2Cl)CC1 | 0.0943 | 0.0169 | 0.107 | – | – | – | –
O=C(Nc1ccccc1)C1CCN(C(=O)N[C@@H](CCc2ccccc2)C(=O)N[C@@H](CCc2ccccc2)C(=O)NCc2ccccc2Cl)CC1 | 0.0185 | 0.003 | 0.0202 | > 60% | – | – | –
CC(C)C[C@H](NC(=O)[C@H](CCc1ccccc1)NC(=O)CN1CCOCC1)C(=O)N[C@@H](Cc1ccccc1)C(=O)N[C@@H](CC(C)C)C(=O)[C@@]1(C)CO1 [CARFILZOMIB] | 0.0132 | – | 0.0015 | Active | – | – | –
CC(C)C[C@H](NC(=O)N1CCC(C(=O)Nc2cnccn2)CC1)C(=O)N[C@@H](CCc1ccccc1)C(=O)NCc1ccccc1Cl | 0.371 | 0.0166 | 0.261 | – | – | – | –
O=C(Nc1cnccn1)C1CCN(C(=O)N[C@@H](Cc2ccccc2)C(=O)N[C@@H](CCc2ccccc2)C(=O)NCc2ccccc2Cl)CC1 | – | 0.153 | – | – | – | – | –
C[C@H](NC(=O)N1CCC(C(=O)Nc2cnccn2)CC1)C(=O)N[C@@H](CCc1ccccc1)C(=O)NCc1ccccc1Cl | – | 0.601 | – | – | – | – | –
COc1ccc(NC(=O)C2CCN(C(=O)N[C@@H](CCc3ccccc3)C(=O)N[C@@H](CCc3ccccc3)C(=O)NCc3ccccc3Cl)CC2)cc1 | 0.0846 | 0.0157 | 0.0929 | – | – | – | –
O=C(NC1CCN(C(=O)N[C@@H](Cc2ccccc2)C(=O)N[C@@H](CCc2ccccc2)C(=O)NCc2ccccc2Cl)CC1)c1cnccn1 | – | 0.344 | – | – | – | – | –
O=C(Nc1nccs1)C1CCN(C(=O)N[C@@H](CCc2ccccc2)C(=O)N[C@@H](CCc2ccccc2)C(=O)NCc2ccccc2Cl)CC1 | 0.0295 | 0.0043 | 0.0325 | > 60% | – | – | –
O=C(Nc1cccnc1)C1CCN(C(=O)N[C@@H](CCc2ccccc2)C(=O)N[C@@H](CCc2ccccc2)C(=O)NCc2ccccc2Cl)CC1 | 0.0139 | 0.0014 | 0.0095 | > 60% | – | 7.25 | 2.98
C[C@H](NC(=O)N1CCC(NC(=O)c2cnccn2)CC1)C(=O)N[C@@H](CCc1ccccc1)C(=O)NCc1ccccc1Cl | – | 0.67 | – | – | – | – | –
O=C(NC1CCN(C(=O)N[C@@H](CCc2ccccc2)C(=O)N[C@@H](CCc2ccccc2)C(=O)NCc2ccccc2Cl)CC1)c1cnccn1 | – | 0.0237 | – | – | – | – | –
CC(C)C[C@H](NC(=O)N1CCC(NC(=O)c2cnccn2)CC1)C(=O)N[C@@H](CCc1ccccc1)C(=O)NCc1ccccc1Cl | – | 0.0457 | – | – | – | – | –
